According to ChEMBL document CHEMBL1157098, “AMP-activated protein kinase (AMPK) activation by benzofurans and coumestans isolated from Erythrina abyssinica” (J Nat Prod, 2010):
Active and inactive are the calls of the source. No cut-off for these calls is given here.

Legend:
Type in all cases: cell-based
[1] = biological target: 5'-AMP-activated protein kinase catalytic subunit alpha-1 (Mus musculus) (UniProt Q5EG47); test: Activation of AMPKalpha in differentiated mouse C2C12 cells assessed as change in AMPK level at 10 uM after 30 mins by Western blot analysis relative to control
Sequence of 5'-AMP-activated protein kinase catalytic subunit alpha-1 (Mus musculus) (Q5EG47 whole entry): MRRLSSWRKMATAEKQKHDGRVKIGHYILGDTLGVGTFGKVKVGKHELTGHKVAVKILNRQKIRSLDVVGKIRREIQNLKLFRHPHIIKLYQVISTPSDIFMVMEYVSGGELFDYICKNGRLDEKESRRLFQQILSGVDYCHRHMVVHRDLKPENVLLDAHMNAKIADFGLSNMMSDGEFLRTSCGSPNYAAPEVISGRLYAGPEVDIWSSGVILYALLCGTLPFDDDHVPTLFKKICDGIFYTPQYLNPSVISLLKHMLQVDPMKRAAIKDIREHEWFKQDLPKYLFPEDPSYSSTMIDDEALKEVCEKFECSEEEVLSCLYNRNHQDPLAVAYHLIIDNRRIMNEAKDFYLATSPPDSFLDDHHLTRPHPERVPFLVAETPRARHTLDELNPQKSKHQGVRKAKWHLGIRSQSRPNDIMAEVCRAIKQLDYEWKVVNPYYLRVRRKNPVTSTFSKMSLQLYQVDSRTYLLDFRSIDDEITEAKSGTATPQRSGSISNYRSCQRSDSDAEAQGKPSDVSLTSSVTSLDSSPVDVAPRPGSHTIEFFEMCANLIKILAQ
Summary of the method: (§1)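 C2C12 myoblasts seeded at 10^5 cells/well and differentiated at confluence in DMEM with 5% horse serum, medium changed every 48 h until myotubes formed. Myotubes exposed to compounds for 30 min, lysed in EBC buffer (50 mM Tris-HCl pH 7.6, 120 mM NaCl, 1 mM EDTA, 0.5% NP-40, 50 mM NaF). About 30 µg protein immunoblotted for phospho-AMPKα Thr172, phospho-ACC Ser79, total AMPK, β-actin.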

[2] = biological target: 5'-AMP-activated protein kinase catalytic subunit alpha-1 (Mus musculus) (UniProt Q5EG47); test: Activation of AMPKalpha in differentiated mouse C2C12 cells assessed as phosphorylated-ACC level at 10 uM after 30 mins by Western blot analysis relative to control; summary of the method: as §1
[3] = biological target: 5'-AMP-activated protein kinase catalytic subunit alpha-1 (Mus musculus) (UniProt Q5EG47); test: Activation of AMPKalpha in differentiated mouse C2C12 cells assessed as phosphorylated-AMPK level at 10 uM after 30 mins by Western blot analysis relative to control; summary of the method: as §1

Row | SMILES | Activity [1] | Activity [2] | Activity [3]
1 | COc1ccc2c(oc3c4ccc(O)cc4oc(=O)c23)c1CC=C(C)C | inactive | Active | Active
2 | COc1cc([C@@H]2COc3cc(O)ccc32)c(OC)cc1O | inactive | inactive | inactive
3 | COc1ccc2c(C=O)c(-c3ccc(O)cc3O)oc2c1CC=C(C)C | inactive | Active | Active
4 | COc1cc(C2(C=O)COc3cc(O)ccc32)c(OC)cc1O (stereo not drawn) | inactive | inactive | inactive

Other lines, results leading:

Row | Activity [1] | Activity [2] | Activity [3] | SMILES
5 | inactive | Active | Active | CC(C)=CCc1cc2c(cc1O)oc(=O)c1c3ccc(O)c(CC=C(C)C)c3oc21
6 | inactive | inactive | inactive | CC(C)=CCc1cc(-c2oc3c(CC=C(C)C)c(O)ccc3c2C=O)c(O)cc1O
7 | inactive | Active |  | CC(C)=CCc1cc(-c2oc3c(CC=C(C)C)c(O)ccc3c2C(=O)O)c(O)cc1O
8 | inactive | Active | Active | CC(C)=CCc1c(O)ccc2c1oc1c3ccc(O)cc3oc(=O)c21
